Assay outcomes deposited in PubChem by several laboratories.
An excerpt weighted towards active compounds, which were near 1.7% of everything screened.
Neddyl block: cullin neddylation inhibition. calls only at 25 µM. TR-FRET cullin neddylation, biochemical. actives 0.58% (n = 360,000). AID 651699. P61081+Q13564; in the data active means inhibition above about 36%
Target sequence (P61081 whole entry, looked up): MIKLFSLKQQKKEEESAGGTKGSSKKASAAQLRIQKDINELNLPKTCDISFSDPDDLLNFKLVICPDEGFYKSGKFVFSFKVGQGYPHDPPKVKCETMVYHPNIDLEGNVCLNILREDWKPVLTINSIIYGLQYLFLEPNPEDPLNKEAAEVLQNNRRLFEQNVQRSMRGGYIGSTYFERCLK
Target sequence (Q13564 whole entry, looked up): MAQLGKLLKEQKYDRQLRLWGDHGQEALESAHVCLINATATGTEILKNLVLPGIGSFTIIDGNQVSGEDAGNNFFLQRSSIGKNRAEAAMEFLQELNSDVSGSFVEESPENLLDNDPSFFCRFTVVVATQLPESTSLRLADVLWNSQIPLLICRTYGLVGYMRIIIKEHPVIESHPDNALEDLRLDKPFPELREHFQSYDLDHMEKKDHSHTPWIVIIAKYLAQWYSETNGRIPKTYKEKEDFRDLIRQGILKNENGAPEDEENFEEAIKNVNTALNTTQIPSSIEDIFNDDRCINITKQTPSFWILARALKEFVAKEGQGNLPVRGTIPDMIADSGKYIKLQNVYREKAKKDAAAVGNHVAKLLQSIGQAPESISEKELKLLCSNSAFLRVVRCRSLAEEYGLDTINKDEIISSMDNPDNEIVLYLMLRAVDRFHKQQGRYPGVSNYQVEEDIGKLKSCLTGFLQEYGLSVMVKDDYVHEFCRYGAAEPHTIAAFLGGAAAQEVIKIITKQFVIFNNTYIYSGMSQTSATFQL
proCasp7 act: counter-screen: procaspase-7 (human) activation | P55210 | recombinant procaspase-7, Ac-DEVD-pNA absorbance 405 nm; D23A/D198A/D206A triple mutant, cannot self-cleave; scale: DMSO 0, 5 µM enzyme 100 | activation, % at 8.5 µM | actives 0.093% (n = 330,000) | AID 463210;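 active means percent activation above the screen-wide mean plus 3 SD, cut at about 25% in these data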
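buffer or medium = Zinc-free HEPES/NaCl buffer, pH 7.4 | material = Procaspase-7 triple mutant (PC-7 D3A) | input = 2 µM procaspase-7 mutant as dispensed | signal = Epi-absorbance of released pNA at 405 nm, two timepoints | timing = 1 h preincubation, 2 h reaction | replicates = singlicate compound testing | evaluation = % activation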
PolyA inh: blocks polyadenylation in yeast reporter cells; S. cerevisiae SKY197-pL101 polyadenylation reporter, beta-gal luminescence; efflux-impaired pdr1/pdr3 knockout yeast; score 100 = 6 SD above DMSO; activity score, % at 12 µM; actives 0.02% (n = 300,000);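 active means lowest replicate activity score at least 50, where 100 means six control SD above control mean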;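 further: yeast exposed to compound for 9 h at 30 °C; higher score means more reporter readthrough which indicates perturbed polyadenylation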
IMP-1 inh-1: blocks Pseudomonas aeruginosa IMP-1 metallo-beta-lactamase | purified IMP-1, nitrocefin hydrolysis, epi-absorbance fluorescence | inhibition, % at 5.6 µM | actives 0.45% (n = 290,000);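 active means inhibition above the mean plus 3 SD of all compounds in the same screening run, cut at about 4.5% in these data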;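 further: 0% = IMP-1 with DMSO and 100% = DMSO wells lacking enzyme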
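System – purified recombinant IMP-1 beta-lactamase · Input – IMP-1 dispensed at 0.2 nM · Timing – 15 min preincubation plus 25 min reaction at 25 °C · Signal – Epi-absorbance fluorescence, 480 nm excitation, 530 nm emission · Measure – percent IMP-1 inhibition derived from blank-referenced optical density · Controls – Enzyme-plus-DMSO low control, enzyme-free DMSO high control · Replication – singlicate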
VIM-2 inh: blocks Pseudomonas aeruginosa VIM-2 metallo-beta-lactamase; inhibition, % at 5.6 µM; actives 0.89% (n = 290,000); purified VIM-2, nitrocefin hydrolysis, epi-absorbance fluorescence;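 active means inhibition above the mean of all tested compounds plus 3 SD, cutoff set per screening run, cut at about 7.5% in these data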;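 further: red hydrolysis product quenches plate fluorescence so inhibitors raise well fluorescence; 0% = enzyme with DMSO and 100% = DMSO without enzyme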
procasp3 activ: procaspase-3 (human) activation; P42574; recombinant procaspase-3 D3A, Ac-DEVD-pNA absorbance 405 nm; activation, % at 8.5 µM; actives 0.11% (n = 330,000); AID 463141;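 active means activation above the mean of all tested compounds plus 3 SD, cut at about 21% in these data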;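 further: 0% = DMSO alone and 100% = DMSO wells spiked with extra 5 µM PC-3 D3A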
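Evaluation: percent activation relative to control range; Material: Procaspase-3 D3A mutant, all three cleavage aspartates alanine; Compound: single dose, 8.5 µM nominal compound, 0.8% DMSO; Replication: one well per compound; Signal: absorbance at 405 nm, 0 and 120 min; Schedule: 1 h preincubation plus 2 h reaction at 25 °C.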
IMP-1 inh-2: IMP-1 inhibition, counter-screen for VIM-2 inhibitors; inhibition, % at 5.6 µM; shares compounds with VIM-2 inh; 1,300 tested, under 10 active; purified IMP-1, nitrocefin hydrolysis, epi-absorbance fluorescence; call rule not given here;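 further: 0% = enzyme with vehicle and 100% = vehicle without enzyme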
VIM-2 FRET ctr: counter-screen for VIM-2 inhibitors: epi-absorbance artifacts via FRET. shares compounds with VIM-2 inh. purified VIM-2, CCF2 FRET substrate hydrolysis. inhibition, % at 5.6 µM. actives 23% (n = 1,300);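 active means inhibition above the mean of all tested compounds plus 3 SD, cut at about 19% in these data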;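 further: 0% = VIM-2 plus DMSO and 100% = no enzyme wells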
TEM-1 counter: selectivity counter-screen for VIM-2 inhibitors: E. coli TEM-1 inhibitors; inhibition, % at 5.6 µM; Purified TEM-1, nitrocefin hydrolysis, epi-absorbance fluorescence; AID 1866; shares compounds with VIM-2 inh; actives 3% (n = 1,300);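 active means inhibition above that campaign's mean inhibition plus 3 SD, cut at about 0.46% in these data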;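 further: 0% = TEM-1 with DMSO and 100% = TEM-1 with 100 µM potassium clavulanate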
VIM-2 confirm 2: confirmation of P. aeruginosa VIM-2 metallo-beta-lactamase inhibitors; shares compounds with VIM-2 inh; purified VIM-2, nitrocefin hydrolysis, epi-absorbance; inhibition, % at 5.6 µM; actives 96% (n = 1,300);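 active means inhibition of the VIM-2 beta-lactamase enzyme above about 11% from the earlier first-round screen, limit read from the data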;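 further: 0% = VIM-2 with DMSO and 100% = buffer wells without enzyme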
* = called active by the depositor; i = inactive; . = not tested or not shown.

SMILES	Neddyl block	proCasp7 act	PolyA inh	IMP-1 inh-1	VIM-2 inh	procasp3 activ	IMP-1 inh-2	VIM-2 FRET ctr	TEM-1 counter	VIM-2 confirm 2
CCC(C)Sc1cc(-c2nc3ccccn3c2NC2CCCCC2)ccc1OC (stereo unspecified)	.	19	7	.	.	5	.	.	.	.
Fc1ccccc1-c1n[nH]c(=S)n1Cc1ccccc1	i	-10	-23	-5	28*	-20	-4	50*	-8	34*
CC1CCCCC1n1c(-c2cccnc2)n[nH]c1=S (stereo unspecified)	i	-5	2	-2	19*	-7	-3	49*	-7	32*
CCS(=O)(=O)N1Cc2ccccc2CC1C(=O)Nc1nc2c(C)cccc2s1 (stereo unspecified)	i	-3	-14	-4	0	5	.	.	.	.
CCn1c(NC(=O)C(C)C)c2ccccc2nc1=O	i	12	11	-2	1	0	.	.	.	.
CCCCCCn1c(-c2cccs2)n[nH]c1=S	.	-34	-20	-3	72*	-28	-5	83*	-11	76*
CCN1CCN(C(=O)c2cc3c(=O)n(C)c4ccccc4c3n2C)CC1	i	5	10	-3	17*	4	-3	4	-6	22*
CCC(=O)Nc1sccc1C(=O)OC	i	1	-3	-4	-1	0	.	.	.	.
COc1cccc(N2CCc3c(C)nc4ccc(Cl)cc4c32)c1	.	.	-24	-2	22*	.	-4	-5	-6	30*
CNC(=O)c1cc2c(=O)n3cccc(C)c3nc2n(C(C)C)c1=N	i	-8	-1	1	12*	-11	-3	-92	-6	26*
CCc1cc(=O)oc2cc(OCC(=O)NCCCN3CCCC3=O)c(Cl)cc12	i	8	-3	-2	0	0	.	.	.	.
Cc1cc(C)n2nc(SCC(=O)N3CCOCC3)nc2n1	i	-3	.	.	.	4	.	.	.	.
COc1cccc(C(=O)NC(=S)Nc2ccc(N3CCCC3)cc2)c1	i	-15	-23	-2	-1	-14	.	.	.	.
O=C(CSc1nnc2ccccn12)NC(=O)c1ccccc1Cl	i	5	.	.	.	-6	.	.	.	.
CCN(CCN(C)C)C(=O)c1ccc2c(c1NCCO)C(=O)c1ccccc1C2=O	i	3	1	-1	14*	0	-3	2	-9	23*
O=C(c1ccco1)N1N=C(c2ccc(Cl)cc2)CC1c1ccco1 (stereo unspecified)	i	1	-9	-3	35*	5	-4	69*	-9	44*
O=C(/C=C/c1ccc(Br)cc1)NC(=S)Nc1ccc(S(=O)(=O)Nc2nccs2)cc1	i	7	-11	-1	0	-8	.	.	.	.
S=c1[nH]c2ccccc2n2c(=S)[nH]nc12	i	-17	4	-4	-3	-11	.	.	.	.
COc1ccc(-c2csc(NC(=O)c3ccccc3S(C)(=O)=O)n2)cc1	i	-5	-3	-2	-3	2	.	.	.	.
O=C(NCC(=O)N(c1cccnc1)C(C(=O)NC1CCCC1)c1ccc(F)cc1)c1ccco1 (stereo unspecified)	.	6	-2	0	-2	5	.	.	.	.
CCCCN(C)C(=O)c1cc2c(Cl)nc3ccccc3c2s1	i	2	-12	-2	13*	6	-3	2	-4	19*
Brc1ccc2c(c1)C(c1ccc(N3CCOCC3)cc1)=NNC(c1cccs1)=N2	i	-4	-20	-2	-4	-2	.	.	.	.
CC(C)N(Cc1nc(-c2ccccc2)no1)C(=O)CCCN1C(=O)c2ccccc2C1=O	i	-2	-1	0	-3	-4	.	.	.	.
Cc1ccc2ncccc2c1N	i	-3	-2	-3	0	5	.	.	.	.
Cc1cccc(S(=O)(=O)Nc2nc3ccccc3nc2NCC2CCCO2)c1 (stereo unspecified)	i	-2	-13	-2	-1	0	.	.	.	.
SMILES	Neddyl block	proCasp7 act	PolyA inh	IMP-1 inh-1	VIM-2 inh	procasp3 activ	IMP-1 inh-2	VIM-2 FRET ctr	TEM-1 counter	VIM-2 confirm 2
O=[N+]([O-])c1ccc(C23CC4CC(CC(O)(C4)C2)C3)cc1	.	-1	16	-1	15*	6	-3	34*	-5	22*
COC(=O)c1ccsc1NC(=O)C1=COCCO1	i	2	-12	-1	13*	13	-2	-3	-5	12*
CC(Oc1cc2oc(=O)c3c(c2cc1Cl)CCC3)C(=O)NCc1ccncc1 (stereo unspecified)	i	-7	4	0	16*	7	-2	4	-6	22*
COc1ccccc1C(=O)NNC(=O)c1cccc(F)c1	i	5	17	-3	-3	3	.	.	.	.
CCc1ccc(S(=O)(=O)Nc2ccc(O)c3c(=O)cc(-c4ccccc4Cl)oc23)cc1	i	2	-13	.	.	-3	.	.	.	.
O=P(O)(O)c1ccccc1OCCOCCOCCOCCOc1ccccc1P(=O)(O)O	i	5	3	-4	31*	-1	-2	60*	-4	44*
CCCCn1c(-c2nn(C)cc2Cl)n[nH]c1=S	i	9	7	-2	39*	-12	-2	66*	-8	48*
C#CCOCCOCCOCCNc1nc(N2CCN(C(=O)[C@H](Cc3ccc(O)cc3)n3cc([C@@H](N)C(C)CC)nn3)CC2)nc(N2CCN(C(=O)[C@H](Cc3cc4ccccc4[nH]3)n3cc([C@@H](N)CC(C)C)nn3)CC2)n1 (stereo partly specified)	.	5	-8	4	1	3	.	.	.	.
CCc1cc(=O)oc2cc(OCC(=O)NCCCn3ccnc3)c(Cl)cc12	i	-2	-1	-1	24*	9	-3	-7	-5	35*
CCCC(=O)Nc1nc2c(OC)ccc(OC)c2s1	i	2	15	-3	-2	-1	.	.	.	.
Cc1nc(N)sc1C(=O)Nc1ccccc1	i	-4	-15	-3	-3	-13	.	.	.	.
Cn1cc(-c2ccccc2C(=O)O)c(=O)c2cc(Cl)ccc21	i	0	11	0	13*	4	-2	27*	0	18*
